Reference: PubChem BioAssay AID624083 (The Scripps Research Institute Molecular Screening Center, 2012)

Target: VIM-2 metallo-beta-lactamase (Pseudomonas aeruginosa)
Test: inhibition constants against purified VIM-2 enzyme – biochemical, absorbance, probe candidates and analogs, late-stage follow-up (AID 624083)
Settings: recombinant VIM-2, nitrocefin hydrolysis absorbance 495 nm
Method in brief: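 System: VIM-2 enzyme | Quantity: VIM-2 at 0.1 nM final | Medium: HEPES buffer, pH 7.1, with zinc and Brij | Reagent: Nitrocefin substrate at varied concentrations | Compound dosing: Varied inhibitor concentrations | Timing: Enzyme reaction at room temperature | Signal: Absorbance at 495 nm tracking nitrocefin turnover over time | Read-out: Ki from mixed-inhibition regression | Repeats: Duplicates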

Compound	Ki
CN1CCN(NC(=O)CN2C(=O)/C(=C/c3c(Cl)ccc(Cl)c3Cl)SC2=S)CC1	183 nM
CN1CCN(NC(=O)CN2C(=O)/C(=C/c3c(Cl)cccc3Cl)SC2=S)CC1	1780 nM
